High-throughput results from PubChem BioAssay.
XBP1 UPR activ: activators of adaptive arm of unfolded protein response (XBP1); CHO-XBP1 luciferase reporter, IRE1-XBP1 UPR activation, luminescence; percent of tunicamycin response, DMSO as zero; activation, % at 20 µM; actives 0.33% (n = 330,000); AID 463104;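 active = versus positive control, 20 µM dose yields 30% or more activation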;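 also: 100% = tunicamycin at 10 µg/mL and 0% = DMSO only wells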
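Assay system: IRE1-XBP1 luciferase reporter CHO line. Input: 1000 cells/well. Buffer or medium: F12 with 10% serum. Doses: 20 µM, 1% DMSO. Times: overnight seeding at 37 °C, 6 h compound treatment at 37 °C. Technique: Steady-Glo luciferase glow luminescence, 10 min after reagent addition.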
NR3A LBD binder: NR3A (human) ligand-binding domain modulation; NR3A LBD differential scanning fluorimetry, Tm shift; 0% = protein alone, 100% = glycine-bound protein; Tm shift relative to glycine control, % at 25 µM; actives 2.5% (n = 340,000); AID 1259313;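 active = melting temperature shift of at least 10% of the positive control shift, at one fixed dose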
aDG glyco up: increases alpha dystroglycan glycosylation. Pro5-aDG cells, alpha-DG glycosylation AlphaScreen (IIH6); 0% Pro5, 100% B10-LARGE cell signal. AID 624168. activation, % at 10 µM. actives 0.22% (n = 360,000);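 active = activation of at least 8% versus controls, or a plate z-score of at least 8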;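 also: Pro5 are CHO cells carrying HIG-tagged alpha-DG that lacks glycosylation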
CHOP inh: inhibitors of CHOP induction in ER stress response. CHO-K1 CHOP-promoter luciferase, tunicamycin-induced, 15-18 h. inhibition, % at 10 µM. actives 3.8% (n = 220,000);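 active = compounds that reduced the stress-induced luciferase reporter signal by more than about 70% of percent inhibition, limit read from the data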;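 also: 0% = tunicamycin plus vehicle and 100% = wells without tunicamycin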
MPTP inh: inhibitors of mitochondrial permeability transition pore; isolated mouse mitochondria, Ca2+ swelling absorbance, 30 min; inhibition, % at 10 µM; actives 1.4% (n = 360,000); AID 602449;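 active = inhibition of 50% or more, scaled per plate between neutral and stimulator controls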;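 also: 0% = DMSO wells given calcium and 100% = 1 mM EGTA wells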
UPR CHOP act: apoptotic UPR (CHOP) activation; actives 0.34% (n = 330,000); CHO-CHOP luciferase reporter, luminescence; percent of tunicamycin response over DMSO baseline; activation, % at 10 µM;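 active = at 10 µM dose, activation of 40% or more, normalized to positive control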;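 also: 100% = tunicamycin at 10 µg/mL and 0% = DMSO alone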
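Assay system: CHO-CHOP cells, stable luciferase reporter of PERK-eIF2a-CHOP signalling / Buffer or medium: F12 plus 10% serum / Compound dosing: one dose, 10 µM in 0.5% DMSO / Times: 6 h compound treatment, 37 °C / Technique: luciferase luminescence / Read-out: % reporter activation, DMSO baseline versus tunicamycin full activation / Benchmarks: tunicamycin and DMSO controls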
The depositor's hits bear a star; / = no result given. An excerpt weighted towards active compounds, which were near 5.6% of everything screened.

SMILES	XBP1 UPR activ	NR3A LBD binder	aDG glyco up	CHOP inh	MPTP inh	UPR CHOP act
N#C/C(=C\c1ccncc1)c1nc2ccccc2[nH]1	5	-1	0	-26	0	-2
Cc1ccc(/C=N/NC(=O)c2ccc(C(=O)N/N=C/c3ccc(C)s3)o2)s1	4	28*	0	-25	4	2
O=C(Nc1nc(-c2ccc(F)cc2)cs1)c1ccc(N2C(=O)CCC2=O)cc1	3	25*	0	25	0	0
O=C(NN=Cc1ccc2c(c1)OCO2)NN=Cc1ccc2c(c1)OCO2	/	26*	0	/	2	/
Cc1ccc2[nH]c(=O)c(C(c3nnnn3CC3CCCO3)N3CCc4ccccc4C3)cc2c1 (centres undefined)	2	0	0	24	-1	-1
CCC(=O)Oc1c(S(=O)(=O)c2ccc(C)cc2)c(C)nn1C(C)(C)C	-4	15*	0	46	0	-1
Cc1ccccc1/C=N/N1CCN(c2ccccc2)CC1	1	13*	0	4	-1	2
CN1CCN(CCCNCc2cn(CCC#N)c3ccccc23)CC1	0	0	0	/	1	-1
Cc1ccccc1OCCCC(=O)Nc1ccc(Br)cc1	0	9	0	96*	5	-2
O=C(Nc1sc2c(c1C(=O)c1ccc(Cl)cc1)CCCC2)c1cccnc1	-4	1	0	79*	5	2
CC(C)=CCC12Oc3cc(O)ccc3C1(O)Oc1cc(O)c([C@H]3C=C(C)CC(c4ccc(O)cc4O)[C@H]3C(=O)c3ccc(O)cc3O)c(O)c1C2=O (some centres undefined)	-5	68*	/	/	/	0
COc1ccc(-c2cc(C(=O)N3CCCc4ccccc43)no2)cc1	3	1	0	48	0	1
O=c1c(O)c(-c2cc(O)c(O)c(O)c2)oc2cc(O)cc(O)c12	-8	27*	0	-8	6	1
Cc1cccn2cc(-c3ccc(S(=O)(=O)N4CCCCC4)cc3)nc12	-2	9	0	33	1	4
CC1CC2C3CCC4=CC(=O)C=CC4(C)[C@@]3(Cl)C(O)CC2(C)C1(O)C(=O)CO (some centres undefined)	-3	-1	0	/	0	2
CCOc1ccc(-c2noc(CCC(=O)O)n2)cc1	-4	-1	0	85*	-1	-5
COC(=O)c1cc(C(=O)OCC(=O)NC(=O)c2ccccc2)cc([N+](=O)[O-])c1	-3	2	0	/	0	1
CCc1ccc(/C=C/C(=O)c2cc(Br)ccc(=O)c2O)cc1	9	-3	0	63	4	8
CCN(CC)S(=O)(=O)c1cc([N+](=O)[O-])ccc1N=Nc1c(O)[nH]c2ccccc12	/	18*	0	75*	10	/
CN(C)c1ccc(-n2cccc2/C=C/[N+](=O)[O-])cc1	1	2	0	92*	-1	17
Cc1nn2cc(-c3ncc(C(F)(F)F)cc3Cl)cnc2c1Br	-5	0	0	74*	-1	-1
CCOc1nc(Nc2ccc(OC)c(Cl)c2)nc(N2CCN(c3ccc(OC)cc3)CC2)n1	-5	-4	0	74*	2	1
Cc1ccn(-c2ccc(NC(=O)c3cccs3)cc2)n1	2	26*	0	/	-1	6
O=C(NC(=S)Nc1ccc(O)cc1)c1ccccc1Cl	3	16*	0	11	0	5
COc1ccc(CNc2cc(C)ccn2)cc1	3	10*	0	/	0	3
SMILES	XBP1 UPR activ	NR3A LBD binder	aDG glyco up	CHOP inh	MPTP inh	UPR CHOP act
COc1ccc2nc3oc(C(=O)Nc4ccc(OC)c(OC)c4)cc3cc2c1	-1	17*	0	39	3	-2
Nc1ncnc2c1ncn2[C@@H]1O[C@H](CCC(=O)NCc2ccccc2)[C@@H](O)[C@H]1O	/	/	0	/	-1	/
O=c1c(N=Nc2ccc(O)cc2)c(-c2ccccc2)[nH]n1-c1ccc([N+](=O)[O-])cc1	12	-3	0	56	29	19
CCNCc1nc2cc(OC)c(OC)cc2c(=O)[nH]1	-2	3	0	13	0	1
CCOC(=O)c1sc(NC(=S)NC(=O)c2ccccc2Cl)c(C(=O)OCC)c1C	2	-3	1	-1	2	0
CC(C(=O)O)c1ccc(C(=O)c2cccs2)cc1 (centres undefined)	-5	-1	0	/	-2	0
Cc1ccc(NS(=O)(=O)c2ccc(NC(=O)CN(c3cc([N+](=O)[O-])ccc3C)S(C)(=O)=O)cc2)c(C)c1	0	13*	4	44	-3	3
COc1cc(NC(=O)c2ccc(Cl)cc2Cl)ccc1-c1cc2ccccc2oc1=O	40*	0	0	26	1	11
Cc1ccc(O)c(-c2cc(C(=O)Nc3cccnc3)[nH]n2)c1	4	29*	0	-4	4	7
Cc1ccc2nc(/C=C/c3cccc(F)c3)ccc2c1	0	-30	0	96*	1	1
CCOc1ccc(OCCCC(=O)NCCc2ccc(OC)cc2)cc1	-2	34*	0	/	-1	1
CCOC(=O)C1=C(c2ccccc2)OC(N)=C(C#N)C1c1ccc(Br)s1 (centres undefined)	-2	-5	0	82*	8	2
COc1cc(CNn2cn[nH]c2=S)cc(Br)c1OCc1ccccc1F	-2	-2	0	-4	-4	0
Cc1ccc(NS(=O)(=O)c2ccc(NC(=O)c3cccs3)cc2)cc1	-4	20*	0	77*	1	-2
Cc1cccc(N2C(=O)CC(Sc3nc(C)c4c(n3)CCCC4)C2=O)c1 (centres undefined)	-2	0	0	-2	0	0
O=C(N/N=C/c1ccc(F)cc1)c1sccc1OCc1ccc(F)cc1	3	1	0	-25	-2	0
O=C(CCN1C(=O)/C(=C/c2ccc(F)cc2)SC1=S)NCCCn1ccnc1	-2	2	0	/	2	0
O=c1c2sccc2n(Cc2cccc(F)c2)c(=O)n1-c1ccc(F)cc1	-1	-4	0	7	-1	0
CCCNc1nc(-c2ccccc2)c(C(=O)OCC)cc1C#N	8	-3	0	-1	1	0
CC(=O)Oc1ccc(N(C(C)=O)S(=O)(=O)c2ccc(C)c([N+](=O)[O-])c2)cc1	-2	-4	0	12	1	2
COc1ccc(-c2noc3c2-c2nc(-c4ccccc4Cl)sc2CC3)cc1	-1	-6	0	/	1	1
C/C(=N\Nc1ccc([N+](=O)[O-])cc1)c1ccc(N2CCOCC2)cc1	2	8	0	-8	6	5
